Test results from ChEMBL document CHEMBL1250501, “Anti-tubercular agents. Part 5: synthesis and biological evaluation of benzothiadiazine 1,1-dioxide based congeners” (Eur J Med Chem, 2010).
Values after ≈ are worked out from the molar mass of the structure shown. Active and inactive are the calls of the source. The calls are words filed in the database; no cut-off is given here.

How the values were obtained:
Format in all cases: functional
[1] = test system: Mycobacterium tuberculosis; experiment: Antimycobacterial activity against Mycobacterium tuberculosis H37Rv after 3 to 4 weeks by broth microdilution assay
How it was run: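 MIC by broth microdilution on compounds active in a single-concentration primary screen. Plates incubated 3–4 weeks at 37 °C in a CO₂ incubator. Wells read visually for absence of growth turbidity.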

Klebsiella pneumoniae [2] = experiment: Antibacterial activity against Klebsiella pneumoniae at 100 ug/ml after 18 hrs by cup plate method; conditions: read-out: DIZ
How it was run: (§1)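 Agar well diffusion on Mueller-Hinton agar. Inoculum was adjusted to a 0.5 McFarland standard (about […] × 10⁸ CFU/mL) and swabbed over the plate three times, rotating about 60° each time, then the rim was swabbed. Compounds in DMSO went into duplicate 6 mm wells. Plates were incubated at 37 °C for 18 h and inhibition zone diameter read to the nearest mm. DMSO negative control; streptomycin and ciprofloxacin positive controls.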

Pseudomonas aeruginosa [3] = experiment: Antibacterial activity against Pseudomonas aeruginosa at 50 ug/ml after 18 hrs by cup plate method; how it was run: as §1
[4] = test system: Staphylococcus epidermidis; experiment: Antibacterial activity against Staphylococcus epidermidis at 50 ug/ml after 18 hrs by cup plate method; how it was run: as §1
Candida albicans [5] = experiment: Antifungal activity against Candida albicans MTCC 227 at 50 ug/ml after 48 hrs by cup plate method
How it was run: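 Agar well (cup plate) diffusion on potato dextrose agar 39 g/L. Compounds dissolved in DMSO and loaded into 6 mm wells. Incubated at 28 ± 2 °C for 48 h. Inhibition zone diameter measured to the nearest millimetre, three replicates per treatment. DMSO solvent as negative control, amphotericin B as positive control.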

Staphylococcus aureus [6] = experiment: Antibacterial activity against Staphylococcus aureus at 100 ug/ml after 18 hrs by cup plate method; conditions: read-out: DIZ; how it was run: as §1
Staphylococcus aureus [7] = experiment: Antibacterial activity against Staphylococcus aureus at 50 ug/ml after 18 hrs by cup plate method; conditions: read-out: DIZ; how it was run: as §1
Pseudomonas aeruginosa [8] = experiment: Antibacterial activity against Pseudomonas aeruginosa at 100 ug/ml after 18 hrs by cup plate method; conditions: read-out: DIZ; how it was run: as §1
Klebsiella pneumoniae [9] = experiment: Antibacterial activity against Klebsiella pneumoniae at 50 ug/ml after 18 hrs by cup plate method; how it was run: as §1
Escherichia coli [10] = experiment: Antibacterial activity against Escherichia coli at 100 ug/ml after 18 hrs by cup plate method; conditions: read-out: DIZ; how it was run: as §1
Bacillus subtilis [11] = experiment: Antibacterial activity against Bacillus subtilis at 50 ug/ml after 18 hrs by cup plate method; how it was run: as §1
Bacillus subtilis [12] = experiment: Antibacterial activity against Bacillus subtilis at 100 ug/ml after 18 hrs by cup plate method; conditions: read-out: DIZ; how it was run: as §1
[13] = test system: Staphylococcus epidermidis; experiment: Antibacterial activity against Staphylococcus epidermidis at 100 ug/ml after 18 hrs by cup plate method; conditions: read-out: DIZ; how it was run: as §1
Escherichia coli [14] = experiment: Antibacterial activity against Escherichia coli at 50 ug/ml after 18 hrs by cup plate method; how it was run: as §1
Candida albicans [15] = experiment: Antifungal activity against Candida albicans MTCC 227 at 100 ug/ml after 48 hrs by cup plate method; conditions: MTCC 227, 48 h, read-out: IZ
How it was run: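 Agar well (cup plate) diffusion on potato dextrose agar 39 g/L, with compounds dissolved in DMSO. Plates were incubated at 28 ± 2 °C for 48 h and inhibition zones measured to the nearest mm. Three replicates per treatment. Amphotericin B positive control; solvent control included.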

`CCN1C(N2CCN(Cc3ccc([N+](=O)[O-])s3)CC2)=NS(=O)(=O)c2ccccc21` was tested, and the MIC [1] was 4 µg/mL (≈ 9.18 µM), the zone of inhibition at 100 µg/mL (Klebsiella pneumoniae [2]) was 14 mm and the “diameter of the inhibition zone (DIZ)” value (Pseudomonas aeruginosa [3]) was “inactive”. The zone of inhibition at 50 µg/mL ([4]; read-out: DIZ) was 12 mm, the “inhibition zone (IZ)” value (Candida albicans [5]) was “inactive” and the zone of inhibition at 100 µg/mL (Staphylococcus aureus [6]) was 11 mm. For the same compound, the zone of inhibition at 50 µg/mL (Staphylococcus aureus [7]) was 10 mm, the zone of inhibition at 100 µg/mL (Pseudomonas aeruginosa [8]) was 11 mm and the “diameter of the inhibition zone (DIZ)” value (Klebsiella pneumoniae [9]) was “inactive”. For the same compound, the zone of inhibition at 100 µg/mL (Escherichia coli [10]) was 15 mm, the “diameter of the inhibition zone (DIZ)” value (Bacillus subtilis [11]) was “inactive” and the zone of inhibition at 100 µg/mL (Bacillus subtilis [12]) was 16 mm. For the same compound, the zone of inhibition at 100 µg/mL [13] was 18 mm, the “diameter of the inhibition zone (DIZ)” value (Escherichia coli [14]) was “inactive” and the zone of inhibition at 100 µg/mL (Candida albicans [15]) was 14 mm.
With `O=[N+]([O-])c1ccc(CN2CCN(C3=NS(=O)(=O)c4ccccc4N3c3ccccc3)CC2)s1` the MIC [1] was over 16 µg/mL, the zone of inhibition at 100 µg/mL (Klebsiella pneumoniae [2]) was 13 mm and the “diameter of the inhibition zone (DIZ)” value (Pseudomonas aeruginosa [3]) was “inactive”. For the same compound, the “diameter of the inhibition zone (DIZ)” value [4] was “inactive”, the “inhibition zone (IZ)” value (Candida albicans [5]) was “inactive” and the zone of inhibition at 100 µg/mL (Staphylococcus aureus [6]) was 12 mm. For the same compound, the zone of inhibition at 50 µg/mL (Staphylococcus aureus [7]) was 9 mm, the zone of inhibition at 100 µg/mL (Pseudomonas aeruginosa [8]) was 12 mm and the “diameter of the inhibition zone (DIZ)” value (Klebsiella pneumoniae [9]) was “inactive”. The zone of inhibition at 100 µg/mL (Escherichia coli [10]) was 16 mm, the “diameter of the inhibition zone (DIZ)” value (Bacillus subtilis [11]) was “inactive” and the zone of inhibition at 100 µg/mL (Bacillus subtilis [12]) was 14 mm. The zone of inhibition at 100 µg/mL [13] was 14 mm, the “diameter of the inhibition zone (DIZ)” value (Escherichia coli [14]) was “inactive” and the zone of inhibition at 100 µg/mL (Candida albicans [15]) was 12 mm.
